Data reported in ChEMBL document CHEMBL4725348, “Rational Design and Evaluation of 6-(Pyrimidin-2-ylamino)-3,4-dihydroquinoxalin-2(1H)-ones as Polypharmacological Inhibitors of BET and Kinases” (J Med Chem, 2020).
Values belong to the compound of their own block, whether it stands above or below them.

Tests used:
[1] = target: T1, Cyclin-dependent kinase 9 (Homo sapiens, UniProt P50750); experiment: Inhibition of human CDK9 at 1 uM by mobility shift assay relative to control
How it was run: (§1)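 Recombinant CDK9 incubated with compound and CTD3 peptide substrate. Activity read by Caliper mobility-shift; Dinaciclib served as positive control. IC50 values are means of at least two independent experiments.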

[2] = target: T1, Cyclin-dependent kinase 9; experiment: Inhibition of human CDK9 at 100 nM by mobility shift assay relative to control; how it was run: as §1
[3] = target: T2, Bromodomain-containing protein 4 (Homo sapiens, UniProt O60885); experiment: Inhibition of His6-tagged BRD4 bromodomain 1 (unknown origin) expressed in Escherichia coli Bl21(DE3) cells incubated for 4 hrs by FP assay
How it was run: (§2)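 Fluorescence polarization. Purified bromodomain (His6 tag removed with TEV, size-exclusion purified) equilibrated with fluorescent ligand. Compound or DMSO (2‰ final) then added and left 4 h at room temperature in the dark. Anisotropy read at ex 485/em 530 nm. IC50 values are means of at least two independent experiments; single-point inhibition tested at the listed concentration.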

[4] = target: T1, Cyclin-dependent kinase 9; experiment: Inhibition of human CDK9 by mobility shift assay relative to control; how it was run: as §1
[5] = target: T2, Bromodomain-containing protein 4; experiment: Inhibition of His6-tagged BRD4 bromodomain 1 (unknown origin) expressed in Escherichia coli Bl21(DE3) cells at 1 uM incubated for 4 hrs by FP assay relative to control; how it was run: as §2
[6] = target: T3, Aurora kinase A (Homo sapiens) (UniProt O14965); experiment: Inhibition AuroraA (unknown origin) at 100 nM relative to control
T3 sequence (whole entry): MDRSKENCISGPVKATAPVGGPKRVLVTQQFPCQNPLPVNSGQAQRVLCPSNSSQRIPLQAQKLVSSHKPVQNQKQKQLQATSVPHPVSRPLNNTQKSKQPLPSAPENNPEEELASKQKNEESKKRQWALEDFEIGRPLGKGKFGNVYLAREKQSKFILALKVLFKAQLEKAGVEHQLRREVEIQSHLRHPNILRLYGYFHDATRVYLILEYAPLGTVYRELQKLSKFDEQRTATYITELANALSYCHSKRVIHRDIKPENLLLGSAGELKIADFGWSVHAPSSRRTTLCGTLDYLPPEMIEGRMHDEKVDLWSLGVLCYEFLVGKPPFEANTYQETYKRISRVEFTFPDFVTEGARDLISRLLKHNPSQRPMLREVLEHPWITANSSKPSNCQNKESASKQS

[7] = target: Phosphatidylinositol 4,5-bisphosphate 3-kinase catalytic subunit alpha isoform (Homo sapiens) (UniProt P42336); experiment: Inhibition PI3Kalpha (unknown origin) at 1 uM relative to control
[8] = target: T3, Aurora kinase A (Homo sapiens); experiment: Inhibition AuroraA (unknown origin) at 1 uM relative to control
[9] = target: Phosphatidylinositol 4,5-bisphosphate 3-kinase catalytic subunit alpha isoform (Homo sapiens) (UniProt P42336); experiment: Inhibition PI3Kalpha (unknown origin) at 100 nM relative to control
[10] = target: Cyclin-dependent kinase 6 (Homo sapiens) (UniProt Q00534); experiment: Inhibition of CDK6 (unknown origin) at 100 nM relative to control
[11] = target: Cyclin-dependent kinase 6 (Homo sapiens) (UniProt Q00534); experiment: Inhibition of CDK6 (unknown origin) at 1 uM relative to control
[12] = target: T2, Bromodomain-containing protein 4; experiment: Inhibition of His6-tagged BRD4 bromodomain 1 (unknown origin) expressed in Escherichia coli Bl21(DE3) cells at 10 uM incubated for 4 hrs by FP assay relative to control; how it was run: as §2
[13] = target: ALK tyrosine kinase receptor (Homo sapiens, UniProt Q9UM73); experiment: Inhibition of ALK (unknown origin)
[14] = target: T1, Cyclin-dependent kinase 9; experiment: Inhibition of CDK9 in human HCT-116 cells assessed as reduction in phosphorylation of […] protein expression at 50 to 500 nM after 24 hrs by Western blot analysis; assay type: cell-based; settings: dose nM 50-500, time 24.0 hrs
How it was run: (§3)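 HCT-116 cells plated 24 h, then treated 24 h at 0, 50, 100, 250 or 500 nM. Lysates immunoblotted for p-AR and p-RNA Pol II CTD with GAPDH as loading control; bands quantified and normalized.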

[15] = target: T1, Cyclin-dependent kinase 9; experiment: Inhibition of CDK9 in human HCT-116 cells assessed as reduction in phosphorylation of AR protein expression at 50 to 500 nM after 24 hrs by Western blot analysis; assay type: cell-based; settings: dose nM 50-500, time 24.0 hrs; how it was run: as §3

T1 sequence (P50750 whole entry): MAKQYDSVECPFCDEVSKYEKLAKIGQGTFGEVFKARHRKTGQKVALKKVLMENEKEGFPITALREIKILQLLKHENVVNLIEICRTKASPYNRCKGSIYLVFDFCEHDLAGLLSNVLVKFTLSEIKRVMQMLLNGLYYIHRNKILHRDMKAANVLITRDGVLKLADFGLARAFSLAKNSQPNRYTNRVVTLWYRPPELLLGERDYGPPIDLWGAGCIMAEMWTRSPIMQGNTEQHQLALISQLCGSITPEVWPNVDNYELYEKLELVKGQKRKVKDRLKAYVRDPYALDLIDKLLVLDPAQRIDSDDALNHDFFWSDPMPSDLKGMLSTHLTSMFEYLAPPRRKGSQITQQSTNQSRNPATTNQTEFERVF
Chain of Phosphatidylinositol 4,5-bisphosphate 3-kinase catalytic subunit alpha isoform (Homo sapiens) (P42336 whole entry, canonical isoform): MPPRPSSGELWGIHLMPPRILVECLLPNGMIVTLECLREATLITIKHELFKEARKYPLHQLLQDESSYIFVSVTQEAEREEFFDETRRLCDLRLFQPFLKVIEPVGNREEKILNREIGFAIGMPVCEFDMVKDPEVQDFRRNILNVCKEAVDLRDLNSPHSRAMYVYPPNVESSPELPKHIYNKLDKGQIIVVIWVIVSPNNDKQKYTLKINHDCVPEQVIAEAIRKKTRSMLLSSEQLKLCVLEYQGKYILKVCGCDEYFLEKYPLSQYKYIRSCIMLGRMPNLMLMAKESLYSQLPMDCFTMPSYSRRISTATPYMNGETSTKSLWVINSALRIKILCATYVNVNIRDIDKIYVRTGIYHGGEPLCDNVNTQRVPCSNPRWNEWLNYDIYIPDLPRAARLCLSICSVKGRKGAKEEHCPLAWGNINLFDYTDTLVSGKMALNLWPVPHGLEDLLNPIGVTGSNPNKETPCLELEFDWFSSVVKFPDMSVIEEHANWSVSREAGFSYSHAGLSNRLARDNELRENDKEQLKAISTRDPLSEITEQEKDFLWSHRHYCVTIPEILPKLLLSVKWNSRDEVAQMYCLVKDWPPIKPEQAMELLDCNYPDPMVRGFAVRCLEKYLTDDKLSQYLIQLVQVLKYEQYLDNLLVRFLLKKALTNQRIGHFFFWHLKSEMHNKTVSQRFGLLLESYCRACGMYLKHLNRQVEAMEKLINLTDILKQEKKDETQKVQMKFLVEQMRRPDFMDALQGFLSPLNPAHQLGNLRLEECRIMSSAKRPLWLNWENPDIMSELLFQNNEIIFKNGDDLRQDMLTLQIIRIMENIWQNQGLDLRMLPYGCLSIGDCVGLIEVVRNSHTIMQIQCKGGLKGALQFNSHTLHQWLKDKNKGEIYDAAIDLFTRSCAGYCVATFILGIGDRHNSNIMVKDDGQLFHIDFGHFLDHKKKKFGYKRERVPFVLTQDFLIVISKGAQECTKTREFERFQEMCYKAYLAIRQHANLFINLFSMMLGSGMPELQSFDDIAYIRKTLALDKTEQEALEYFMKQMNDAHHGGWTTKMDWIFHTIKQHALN
Chain of Cyclin-dependent kinase 6 (Homo sapiens) (Q00534 whole entry): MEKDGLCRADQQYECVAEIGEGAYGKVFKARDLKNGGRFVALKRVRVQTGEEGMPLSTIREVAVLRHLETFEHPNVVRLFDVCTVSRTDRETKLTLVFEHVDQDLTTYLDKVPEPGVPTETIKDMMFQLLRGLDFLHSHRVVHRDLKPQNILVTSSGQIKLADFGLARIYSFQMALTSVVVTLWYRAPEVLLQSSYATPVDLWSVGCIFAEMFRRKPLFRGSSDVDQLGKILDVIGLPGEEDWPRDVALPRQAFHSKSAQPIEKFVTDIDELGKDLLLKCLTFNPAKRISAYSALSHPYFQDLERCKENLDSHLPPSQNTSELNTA
Chain of ALK tyrosine kinase receptor (Q9UM73 whole entry): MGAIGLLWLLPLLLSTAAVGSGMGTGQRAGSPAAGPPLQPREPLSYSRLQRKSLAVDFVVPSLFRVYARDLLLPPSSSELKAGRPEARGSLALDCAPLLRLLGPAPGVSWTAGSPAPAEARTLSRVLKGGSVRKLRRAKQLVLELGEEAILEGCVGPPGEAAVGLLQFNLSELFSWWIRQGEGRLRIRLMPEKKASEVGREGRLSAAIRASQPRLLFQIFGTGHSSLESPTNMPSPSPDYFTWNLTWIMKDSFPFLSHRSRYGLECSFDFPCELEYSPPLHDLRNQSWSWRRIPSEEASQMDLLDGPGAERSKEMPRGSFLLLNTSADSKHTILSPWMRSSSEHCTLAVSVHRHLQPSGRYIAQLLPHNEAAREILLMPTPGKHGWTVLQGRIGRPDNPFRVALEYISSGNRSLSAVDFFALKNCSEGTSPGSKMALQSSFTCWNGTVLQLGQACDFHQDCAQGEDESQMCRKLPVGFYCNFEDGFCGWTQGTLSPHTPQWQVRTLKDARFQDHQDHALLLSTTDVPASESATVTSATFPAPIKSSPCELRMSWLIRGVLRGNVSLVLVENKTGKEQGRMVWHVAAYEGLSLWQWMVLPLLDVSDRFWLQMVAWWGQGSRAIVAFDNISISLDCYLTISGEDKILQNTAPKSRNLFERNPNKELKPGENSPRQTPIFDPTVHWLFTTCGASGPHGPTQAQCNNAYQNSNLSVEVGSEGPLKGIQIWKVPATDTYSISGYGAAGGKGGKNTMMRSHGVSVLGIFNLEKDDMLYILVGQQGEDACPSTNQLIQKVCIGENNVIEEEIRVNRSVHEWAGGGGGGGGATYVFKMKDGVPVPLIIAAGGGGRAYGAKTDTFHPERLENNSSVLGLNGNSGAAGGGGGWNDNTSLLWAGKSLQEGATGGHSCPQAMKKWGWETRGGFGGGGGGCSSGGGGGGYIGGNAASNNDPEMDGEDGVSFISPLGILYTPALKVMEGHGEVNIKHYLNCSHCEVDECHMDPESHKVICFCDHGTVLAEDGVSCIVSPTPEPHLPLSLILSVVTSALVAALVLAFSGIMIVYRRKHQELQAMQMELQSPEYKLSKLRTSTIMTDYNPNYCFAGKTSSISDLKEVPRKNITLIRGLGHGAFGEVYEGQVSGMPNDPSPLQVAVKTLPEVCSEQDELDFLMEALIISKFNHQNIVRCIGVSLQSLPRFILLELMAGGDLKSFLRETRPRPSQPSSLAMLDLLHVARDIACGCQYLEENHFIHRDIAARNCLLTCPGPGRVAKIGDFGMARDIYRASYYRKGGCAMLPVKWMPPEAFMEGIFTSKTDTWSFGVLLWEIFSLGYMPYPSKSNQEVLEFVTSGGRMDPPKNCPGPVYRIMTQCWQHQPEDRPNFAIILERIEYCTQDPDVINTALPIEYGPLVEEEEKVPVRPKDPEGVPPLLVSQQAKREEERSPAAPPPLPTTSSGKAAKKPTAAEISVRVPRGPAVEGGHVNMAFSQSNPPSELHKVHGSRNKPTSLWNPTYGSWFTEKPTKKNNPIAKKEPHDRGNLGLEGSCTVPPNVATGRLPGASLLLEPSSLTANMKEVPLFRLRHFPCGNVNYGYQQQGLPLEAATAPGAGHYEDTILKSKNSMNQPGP

Compound: CC(C)N1c2cc(Nc3nccc(-c4c[nH]c5ccccc45)n3)ccc2N(C)C(=O)[C@H]1C
inhibition [1]: 58.6%
inhibition [2]: 7.6%
IC50 [3]: 329 nM

Compound: Cc1noc(C)c1-c1cccc(Nc2nccc(-c3ccccc3)n2)c1
inhibition [5]: 2.2%

Compound: COc1cc(F)ccc1-c1ccnc(Nc2ccc3c(c2)N(C(C)C)[C@H](C)C(=O)N3C)n1
IC50 [4]: 46.9 nM
IC50 [3]: 497 nM

Compound: Cc1cnc(Nc2ccc3c(c2)N(C(C)C)[C@H](C)C(=O)N3C)nc1-c1cncc2ccccc12
IC50 [4]: 100 nM
IC50 [3]: 19.1 nM

Compound: CC(C)N1c2cc(Nc3cccc(-c4ccncc4)c3)ccc2N(C)C(=O)[C@H]1C
inhibition [6]: -6.1%
inhibition [7]: -1%
inhibition [8]: 14.2%
inhibition [9]: -4.1%
inhibition [1]: 0.7%
inhibition [2]: 2.2%
inhibition [10]: 2.7%
IC50 [3]: 77.3 nM
inhibition [11]: 0.7%

Compound: CC(C)N1c2cc(Nc3nccc(-c4cccc(NC5CCCCC5)c4)n3)ccc2N(C)C(=O)[C@H]1C
IC50 [4]: 169 nM
inhibition [12]: 13%

Compound: CC(C)N1c2cc(Nc3nccc(-c4cccc5nn(C)cc45)n3)ccc2N(C)C(=O)[C@H]1C
IC50 [4]: 110 nM
IC50 [3]: 168 nM

Compound: CC(C)N1c2cc(Nc3ncc(F)c(-c4cncc5ccccc45)n3)ccc2N(C)C(=O)[C@H]1C
IC50 [4]: 23.9 nM
IC50 [3]: 81.3 nM

Compound: CC(C)N1c2cc(Nc3cccc(-c4cccc(C#N)c4)c3)ccc2N(C)C(=O)[C@H]1C
inhibition [6]: -3%
inhibition [7]: 5.2%
inhibition [8]: -1.8%
inhibition [9]: -0.1%
inhibition [1]: -4.1%
inhibition [2]: 2%
inhibition [10]: 2.3%
IC50 [3]: 666 nM
inhibition [11]: -3.3%

Compound: CC(C)N1c2cc(Nc3nccc(-c4cccc5c4CCCN5)n3)ccc2N(C)C(=O)[C@H]1C
IC50 [4]: 67 nM
IC50 [3]: 27 nM

Compound: CC(C)N1c2cc(Nc3nccc(-c4ccnc5ccccc45)n3)ccc2N(C)C(=O)[C@H]1C
IC50 [4]: 19.8 nM
IC50 [3]: 25.3 nM

Compound: CC(C)N1c2cc(Nc3nccc(-c4cccc5ncccc45)n3)ccc2N(C)C(=O)[C@H]1C
IC50 [4]: 81.6 nM
IC50 [3]: 15.2 nM

Compound: Cc1noc(C)c1-c1cccc(Nc2nccc(-c3ccncc3)n2)c1
inhibition [5]: 37.7%

Compound: CC(C)N1c2cc(Nc3ncc(Cl)c(-c4cncc5ccccc45)n3)ccc2N(C)C(=O)[C@H]1C
IC50 [4]: 23 nM
IC50 [3]: 58.1 nM

Compound: CCOc1cc(C2CCN(C)CC2)ccc1Nc1ncc2c(n1)N(Cc1cc(C)cs1)[C@H](CC)C(=O)N2C
IC50 [13]: 17 nM

Compound: COc1cc(F)ccc1-c1ncnc(Nc2cccc(C[S@](C)(=N)=O)c2)n1
inhibition [14]: Dose-dependent effect
inhibition [15]: Dose-dependent effect

Compound: CC(C)N1c2cc(Nc3cccc(-c4ccccc4)c3)ccc2N(C)C(=O)[C@H]1C
inhibition [6]: -3.4%
inhibition [7]: 6.1%
inhibition [8]: -1.5%
inhibition [9]: -4.8%
inhibition [1]: 1.3%
inhibition [2]: -6.1%
inhibition [10]: 1.8%
IC50 [3]: 357 nM
inhibition [11]: 0.9%

Compound: COc1ccccc1-c1cccc(Nc2ccc3c(c2)N(C(C)C)[C@H](C)C(=O)N3C)c1
inhibition [6]: 1.1%
inhibition [7]: 3%
inhibition [8]: -0.8%
inhibition [9]: -2.6%
inhibition [1]: 3.8%
inhibition [2]: -3%
inhibition [10]: -1.4%
IC50 [3]: 820 nM
inhibition [11]: -0.1%

Compound: CC(C)N1c2cc(Nc3nccc(-c4cccc(Nc5ccccc5)c4)n3)ccc2N(C)C(=O)[C@H]1C
inhibition [1]: 47.8%
inhibition [2]: 8.8%

Compound: CC(C)N1c2cc(Nc3nccc(-c4cccc5cnccc45)n3)ccc2N(C)C(=O)[C@H]1C
IC50 [4]: 79.8 nM
IC50 [3]: 75.9 nM

The next lines start with the values.

IC50 [4]: 126 nM
IC50 [3]: 965 nM
Compound: COc1cccc(-c2ccnc(Nc3ccc4c(c3)N(C(C)C)[C@H](C)C(=O)N4C)n2)c1

IC50 [4]: 151 nM
IC50 [3]: 236 nM
Compound: Cc1ccc(N)cc1-c1ccnc(Nc2ccc3c(c2)N(C(C)C)[C@H](C)C(=O)N3C)n1

inhibition [6]: 4%
inhibition [7]: 82.4%
inhibition [8]: 43.7%
inhibition [9]: 37.5%
inhibition [1]: 98%
inhibition [2]: 94.5%
inhibition [10]: 0.2%
IC50 [3]: 83 nM
inhibition [11]: 7.7%
Compound: CC(C)N1c2cc(Nc3nccc(-c4ccncc4)n3)ccc2N(C)C(=O)[C@H]1C

IC50 [4]: 13.8 nM
IC50 [3]: 288 nM
Compound: CC(C)N1c2cc(Nc3nccc(-c4cccc5[nH]ccc45)n3)ccc2N(C)C(=O)[C@H]1C

IC50 [4]: 48.9 nM
IC50 [3]: 480 nM
Compound: CC(C)N1c2cc(Nc3nccc(-c4ccc(N)cc4)n3)ccc2N(C)C(=O)[C@H]1C

IC50 [4]: 39.2 nM
IC50 [3]: 251 nM
Compound: CC(C)N1c2cc(Nc3nccc(-c4ccccc4N)n3)ccc2N(C)C(=O)[C@H]1C

IC50 [4]: 122 nM
inhibition [12]: 11%
Compound: CC(C)N1c2cc(Nc3nccc(-c4cccc(NC5CCCC5)c4)n3)ccc2N(C)C(=O)[C@H]1C

inhibition [1]: 1%
inhibition [2]: 1.5%
IC50 [3]: 271 nM
Compound: Cc1ccccc1-c1ccnc(Nc2ccc3c(c2)N(C(C)C)[C@H](C)C(=O)N3C)n1

IC50 [4]: 578 nM
IC50 [3]: 156 nM
Compound: Cc1cc(F)ccc1-c1ccnc(Nc2ccc3c(c2)N(C(C)C)[C@H](C)C(=O)N3C)n1

IC50 [4]: 50.9 nM
IC50 [3]: 268 nM
Compound: CC(C)Nc1cccc(-c2ccnc(Nc3ccc4c(c3)N(C(C)C)[C@H](C)C(=O)N4C)n2)c1

IC50 [4]: 196 nM
IC50 [3]: 760 nM
Compound: Cc1cccc(-c2ccnc(Nc3ccc4c(c3)N(C(C)C)[C@H](C)C(=O)N4C)n2)c1

inhibition [6]: 10.6%
inhibition [7]: 22.9%
inhibition [9]: 0%
inhibition [1]: 102%
inhibition [2]: 83.4%
inhibition [10]: -0.8%
IC50 [3]: 193 nM
inhibition [11]: 4.8%
Compound: CC(C)N1c2cc(Nc3nccc(-c4ccccc4)n3)ccc2N(C)C(=O)[C@H]1C

IC50 [4]: 37.8 nM
IC50 [3]: 319 nM
Compound: CCNc1cccc(-c2ccnc(Nc3ccc4c(c3)N(C(C)C)[C@H](C)C(=O)N4C)n2)c1

IC50 [4]: 22 nM
IC50 [3]: 173 nM
Compound: CNc1cccc(-c2ccnc(Nc3ccc4c(c3)N(C(C)C)[C@H](C)C(=O)N4C)n2)c1

inhibition [6]: 37.4%
inhibition [7]: 0.1%
inhibition [8]: 86.8%
inhibition [9]: -2.1%
inhibition [1]: 104%
inhibition [2]: 67.9%
inhibition [10]: 2.3%
IC50 [3]: 477 nM
inhibition [11]: 8.1%
Compound: COc1ccccc1-c1ccnc(Nc2ccc3c(c2)N(C(C)C)[C@H](C)C(=O)N3C)n1

IC50 [4]: 31.7 nM
IC50 [3]: 535 nM
Compound: COc1ccc(-c2ccnc(Nc3ccc4c(c3)N(C(C)C)[C@H](C)C(=O)N4C)n2)cc1

inhibition [6]: 8.7%
inhibition [7]: 63.1%
inhibition [8]: 54.4%
inhibition [9]: 14.1%
inhibition [1]: 71.8%
inhibition [2]: 25.2%
inhibition [10]: -0.8%
IC50 [3]: 161 nM
inhibition [11]: 2.8%
Compound: CC(C)N1c2cc(Nc3nccc(-c4cccc(C#N)c4)n3)ccc2N(C)C(=O)[C@H]1C

IC50 [4]: 488 nM
IC50 [3]: 5850 nM
Compound: Cc1ccc(-c2ccnc(Nc3ccc4c(c3)N(C(C)C)[C@H](C)C(=O)N4C)n2)cc1

IC50 [4]: 183 nM
IC50 [3]: 115 nM
Compound: Cc1c(N)cccc1-c1ccnc(Nc2ccc3c(c2)N(C(C)C)[C@H](C)C(=O)N3C)n1

IC50 [4]: 5.9 nM
IC50 [3]: 120 nM
Compound: CC(C)N1c2cc(Nc3nccc(-c4cccc(N)c4)n3)ccc2N(C)C(=O)[C@H]1C
